Results of several laboratories.
Lines come from different studies, so protocols differ.
Mode: inhibitor
PRMT3: Protein arginine N-methyltransferase 3 (PRMT3, Homo sapiens, UniProt O60678)
TDP1: Tyrosyl-DNA phosphodiesterase 1 (TDP1, Homo sapiens, UniProt Q9NUW8)
GSR: Glutathione reductase, mitochondrial (GSR, Homo sapiens, UniProt P00390)
LDHA: L-lactate dehydrogenase A chain (LDHA, Homo sapiens, UniProt P00338)
MAOA: Amine oxidase [flavin-containing] A (MAOA, Homo sapiens, UniProt P21397)

| Structure (SMILES) | target | test | conditions | IC50 [µM] |
| --- | --- | --- | --- | --- |
| Nc1ncnc2c1ncn2[C@@H]1O[C@H](CSCCNC(=O)NCc2ccc(F)cc2)[C@@H](O)[C@H]1O | PRMT3 | enzyme activity, fluorescence | – | 5.9 |
| COc1cc2c(OC)nc3c4cc5c(cc4cc(OCCCN4CCC(N6CCCCC6)CC4)c3c2cc1OC)OCO5 | TDP1 | enzyme activity | – | 11 |
| Nc1ncnc2c1ncn2[C@@H]1O[C@H](CSCCNC(=O)Nc2cccc3ccccc23)[C@@H](O)[C@H]1O | PRMT3 | enzyme activity, fluorescence | – | 81 |
| CSc1ccc(/C=C2/C(C)=C(CC(=O)O)c3cc(F)ccc32)cc1 | Cone cGMP-specific 3',5'-cyclic phosphodiesterase subunit alpha' (PDE6C, Homo sapiens, UniProt P51160) | enzyme activity | – | > 100 |
| CC1(C)C(/C=C/C=C2/N(CCCc3ccccc3)c3ccc4ccccc4c3C2(C)C)=[N+](CCCc2ccccc2)c2ccc3ccccc3c21 | PRMT3 | enzyme activity, radiometric | – | 0.72 |
| C#Cc1ccc(C(=O)C2=C(C)C(=O)c3ccccc3C2=O)cc1 | GSR | enzyme activity | pH 6.9 | 0.6 |
| CN1CCN(CCCN2c3ccccc3Sc3ccc(Cl)cc32)CC1 | GSR | enzyme activity, absorbance | – | > 100 |
| C[C@@H]1O[C@@H](O[C@@H]2[C@@H](O)[C@H](OCCc3ccc(O)c(O)c3)O[C@H](CO)[C@H]2OC(=O)/C=C/c2ccc(O)c(O)c2)[C@H](O)[C@H](O)[C@H]1O | LDHA | enzyme activity | pH 7.4 | > 500 |
| O=C1NC(=O)/C(=C/c2ccc(OCCNc3nc4c(cnn4C4CCCC4)c(=O)[nH]3)c(F)c2)S1 | High affinity 3',5'-cyclic-AMP phosphodiesterase 7A (PDE7A, Homo sapiens, UniProt Q13946) | enzyme activity | – | 0.027 |
| N[C@@H](Cc1ccc(C(F)(F)P(=O)(O)O)cc1)C(=O)O | Tyrosine-protein phosphatase non-receptor type 1 (PTPN1, Homo sapiens, UniProt P18031) | enzyme activity, absorbance | – | 500 |
| C[C@@H]1C[C@H]2O[C@@H]2/C=C\C=C\C(=O)Cc2cc(O)cc(O)c2C(=O)O1 | Mitogen-activated protein kinase kinase kinase 7 (MAP3K7, Homo sapiens, UniProt O43318) | enzyme activity, ATP luminescence | – | > 10 |
| Cc1c(C)c2c(c(C)c1O)CCC(C)(COc1ccc(CC3SC(=O)NC3=O)cc1)O2 (stereo not shown) | Peroxisome proliferator-activated receptor delta (PPARD, Homo sapiens, UniProt Q03181) | enzyme activity | – | 46 |
| O=c1cc(-c2ccc(O)cc2)oc2c([C@@H]3O[C@H](CO)[C@@H](O)[C@H](O)[C@H]3O)c(O)c([C@@H]3O[C@H](CO)[C@@H](O)[C@H](O)[C@H]3O)c(O)c12 | MAOA | enzyme activity | – | 50.2 |
| O=c1oc(Cl)c(Cl)c2ccccc12 | Rhomboid protease AarA (Providencia stuartii, UniProt P46116) | enzyme activity, fluorescence | – | 10 |
| COc1cc2c(OC)nc3c4cc5c(cc4cc(OCCCN4CCCC4)c3c2cc1OC)OCO5 | TDP1 | enzyme activity | – | 5.5 to 13 |
| CCn1ncc2c1-c1cnc(N)c(c1)O[C@H](C)c1cc(F)ccc1-c1nn(C)nc1C2 | Focal adhesion kinase 1 (PTK2, Homo sapiens, UniProt Q05397) | enzyme activity, radiometric | – | 0.011 |
| O=C(O)c1ccc(CN2C(=O)c3cccc(NC(=O)c4ccc(Cl)s4)c3C2=O)cc1 | LDHA | enzyme activity | – | 0.308 |
| O=C(Nc1ccc([N+](=O)[O-])cc1[N+](=O)[O-])c1ccccc1 | MAOA | enzyme activity | – | 0.126 |
| Cc1cccc(Nc2ccccc2C(=O)O)c1C | Solute carrier family 22 member 6 (SLC22A6, Homo sapiens, UniProt Q4U2R8) | transporter uptake | – | 1.08 |
